Experimental data as given in article PMC3882305 (The Pediatric Infectious Disease Journal, 2013).
Read-outs that look alike come from different tables or passages of the source. Values belong to the compound of their own block, whether it stands above or below them.

How the values were obtained:
[1] = Steady-state plasma APV/RTV/FPV pharmacokinetics in HIV-1-infected children; format: in vivo
Summary of the method: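 Dosing used FPV 50 mg/mL oral suspension or 700 mg tablets (≥39 kg), with RTV 80 mg/mL solution or 100 mg capsules (≥33 kg). At week 2, intensive sampling was taken at 0, 1, 2, 4, 6, 8 and 12 h postdose, plus predose samples every 4–12 weeks. Noncompartmental AUC(0–τ), Cmax, Cτ and CL/F were calculated; actual dose had to be within 10% of nominal. Log-transformed mixed-effect ANOVA gave geometric LS mean ratios (90% CI) versus historical healthy adults on FPV 1400 mg BID (n=190) or FPV/RTV 700/100 mg BID (n=159).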

[2] = Safety: adverse events, laboratory abnormalities, growth; format: in vivo, HIV-1–infected children; conditions: for subjects with at least 1 drug-related AE: 2- to <6-year olds (FPV/RTV 2/19; FPV 12/20); for change in median height and weight Z scores: week 48; for subjects with an AE leading to permanent discontinuation of study drug and withdrawal from the study: whole treatment group; for subjects reporting AEs: whole treatment group (FPV 19/20; FPV/RTV 83/89); for subjects with at least 1 drug-related grade 2–4 AE: whole treatment group (FPV/RTV 10/89; FPV 2/20)
Summary of the method: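 AEs, growth parameters, hematology and clinical chemistry including a lipid panel were assessed every 4–12 weeks, with follow-up 4 weeks after withdrawal. Severity was graded by the DAIDS Toxicity Table (2004). All study drug was stopped for grade 3/4 AE or toxicity unless clearly unrelated.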

HIV-1 [3] = assay: Antiviral response: plasma HIV-1 RNA <400 copies/mL, ITT; format: in vivo, HIV-1–infected children
Summary of the method: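 Children aged 2–18 years received twice-daily FPV ± RTV plus 2 or 3 active NRTIs, with plasma HIV-1 RNA measured every 4–12 weeks. The ITT (exposed) population was all subjects with ≥1 documented dose. In the snapshot analysis, response at each visit was taken from the last HIV-1 RNA within the visit window. Missing data counted as nonresponse, as did switching or adding background ART, unless toxicity-driven before week 2.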

CD4+ cell = CD4+ cell response; format: in vivo, HIV-1–infected children; conditions: week 48; for median CD4+ cell count change from baseline / median percentage CD4+ cell count change from baseline: whole treatment group
Summary of the method: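 Lymphocyte subsets were monitored every 4–12 weeks in children given twice-daily FPV ± RTV with an NRTI background, with visits at weeks 2, 4, 8, 12, 16, 24, 36 and 48. CD4+ cell count and CD4+ percentage at week 48 were expressed as change from baseline and summarized as medians.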

[4] = study APV20003, cited from earlier work
HIV [5] = conditions: once-daily, cited from earlier work
HIV [6] = conditions: mostly PI-experienced, aged 6 to 17 years; time to loss of virologic response; cited from earlier work
HIV-1 [7] = conditions: ITT (missing = failure), cited from earlier work
[8] = 2- to <6-year olds (FPV 10/20, all grade 1; FPV/RTV 1/19, grade 2)

plasma amprenavir exposures compared with 1400 mg twice-daily in adults ([1]; 30 mg/kg twice-daily, 2- to <6-year olds): higher
samples with undetectable plasma FPV prodrug concentrations ([1]; plasma): 98%
Compound: CC(C)CN(C[C@@H](OP(=O)(O)O)[C@H](Cc1ccccc1)NC(=O)O[C@H]1CCOC1)S(=O)(=O)c1ccc(N)cc1 [FPV, Fosamprenavir]
incidence of drug-related vomiting [2, 8]: 50%
subjects with at least 1 drug-related AE [2]: 60%
grade 3/4 hypertriglyceridemia, raised total cholesterol or raised low density lipoprotein cholesterol ([2]; FPV group): no grade 3/4 reports
change in median height and weight Z scores [2]: Small increases
subjects with an AE leading to permanent discontinuation of study drug and withdrawal from the study [2]: none
subjects reporting AEs [2]: 95%
subjects with at least 1 drug-related grade 2–4 AE [2]: 10%
subjects with HIV-1 RNA <400 copies/mL at week 48 (HIV-1 [3]; FPV treatment group (PI-naïve, 2 to <6 yr), snapshot analysis): 60%
median CD4+ cell count change from baseline (CD4+ cell): 340 cells/mm^3
median percentage CD4+ cell count change from baseline (CD4+ cell): 8%
APV exposures compared with adults receiving FPV/RTV 1400/200 mg QD ([4]; 6- to 18-year-old children, 30/6 mg/kg QD): comparable

plasma RTV Cτ ([1]; RTV 3 mg/kg BID in combination with FPV, across the age groups): higher
Compound: CC(C)c1nc(CN(C)C(=O)N[C@H](C(=O)N[C@@H](Cc2ccccc2)C[C@H](O)[C@H](Cc2ccccc2)NC(=O)OCc2cncs2)C(C)C)cs1 [RTV, ritonavir]

APV AUC(0–τ) and Cmax compared with adults receiving FPV/RTV 700/100 mg BID ([1]; FPV/RTV 15/3 mg/kg BID, 6- to <12-year olds and 12- to 18-year olds): lower
higher plasma APV AUC(0–τ), Cmax and Cτ values than historical adults receiving FPV/RTV 700/100 mg BID ([1]; FPV/RTV 23/3 mg/kg BID, 2- to <6-year olds): approximately 50%
plasma APV exposures compared with the historical adult population ([1]; FPV/RTV 700/100 mg BID, 12- to 18-year-old subjects ≥39 kg): similar
Compound: fosamprenavir/ritonavir [FPV/RTV]
incidence of drug-related vomiting [2, 8]: 5%
subjects with at least 1 drug-related AE [2]: 11%
incidence of drug-related vomiting ([2]; 6- to <12-year olds (9/30; 7 grade 1 and 2 grade 2)): 30%
subjects with drug-related AEs ([2]; 6- to <12-year olds (13/30)): 43%
AEs leading to permanent discontinuation of study drug ([2]; 6- to <12-year olds (hypertriglyceridemia)): 1
incidence of drug-related vomiting ([2]; 12- to 18-year olds (3/40, all grade 1)): 8%
subjects with drug-related AEs ([2]; 12- to 18-year olds (15/40)): 38%
AEs leading to permanent discontinuation of study drug ([2]; 12- to 18-year olds (adverse drug reaction and pyelonephritis)): 2
grade 3/4 hypertriglyceridemia ([2]; FPV/RTV group): no reports
grade 2–4 diarrhea ([2]; FPV/RTV group (2/89)): 2%
grade 3 increases in total cholesterol ([2]; FPV/RTV group (2 subjects)): 5%
grade 2–4 vomiting ([2]; FPV/RTV group (3/89)): 3%
grade 3 increases in low density lipoprotein cholesterol ([2]; FPV/RTV group (4 subjects)): 9%
drug-related nausea ([2]; adolescent group (6/40)): 15%
drug-related diarrhea ([2]; adolescent group (7/40)): 18%
change in median height and weight Z scores [2]: Small increases
subjects with an AE leading to permanent discontinuation of study drug and withdrawal from the study [2]: Four
subjects reporting AEs [2]: 93%
subjects with at least 1 drug-related grade 2–4 AE [2]: 11%
subjects with HIV-1 RNA <400 copies/mL at week 48 (HIV-1 [3]; 2- to <6-year olds (14/19)): 74%
subjects with HIV-1 RNA <400 copies/mL at week 48 (HIV-1 [3]; 6- to <12-year-old (16/30)): 53%
subjects with HIV-1 RNA <400 copies/mL at week 48 (HIV-1 [3]; 12- to 18-year-old (25/40)): 63%
subjects with HIV-1 RNA <400 copies/mL at week 48 (HIV-1 [3]; ART-naïve subjects, snapshot analysis): 83%
subjects with HIV-1 RNA <400 copies/mL at week 48 (HIV-1 [3]; PI-experienced subjects, snapshot analysis): 48%
subjects with HIV-1 RNA <400 copies/mL at week 48 (HIV-1 [3]; PI-naïve/NRTI-experienced subjects, snapshot analysis): 65%
subjects with HIV-1 RNA <400 copies/mL at week 48 (HIV-1 [3]; range across age groups, intent-to-treat [exposed], snapshot analysis): 53–74%
median CD4+ cell count change (CD4+ cell; 2- to <6-year olds): 174 cells/mm^3
percentage CD4+ cell count change (CD4+ cell; 2- to <6-year olds): 10%
median CD4+ cell count change (CD4+ cell; 6- to <12-year olds): 210 cells/mm^3
percentage CD4+ cell count change (CD4+ cell; 6- to <12-year olds): 7%
median CD4+ cell count change (CD4+ cell; 12- to 18-year olds): 140 cells/mm^3
percentage CD4+ cell count change (CD4+ cell; 12- to 18-year olds): 7%
median CD4+ cell count change from baseline (CD4+ cell): 190 cells/mm^3
median percentage CD4+ cell count change from baseline (CD4+ cell): 8%
lower APV exposure than adults receiving FPV/RTV 1400/200 mg QD ([4]; 2- to <6-year-old children, FPV/RTV 30/6 mg/kg QD): ~ 28%

More lines, now with the values behind:

Compound: COC(=O)N[C@H](C(=O)N[C@@H](Cc1ccccc1)[C@@H](O)CN(Cc1ccc(-c2ccccn2)cc1)NC(=O)[C@@H](NC(=O)OC)C(C)(C)C)C(C)(C)C [RTV-boosted atazanavir, atazanavir]
response rate for HIV RNA <400 copies/mL at week 48 (HIV [5]; ART-experienced 6- to <18-year olds (8/25)): 32%
response rate for HIV RNA <400 copies/mL at week 48 (HIV [5]; ART-naïve 6- to <18-year olds (14/16)): 88%

Compound: CC(C)CN(C[C@@H](O)[C@H](Cc1ccccc1)NC(=O)O[C@H]1CO[C@H]2OCC[C@H]21)S(=O)(=O)c1ccc(N)cc1 [RTV-boosted darunavir, darunavir]
children achieving a viral load of <400 copies/mL at week 48 (HIV [6]): 59%

Compound: lopinavir (LPV)/RTV [LPV/RTV]
subjects with HIV-1 RNA <400 copies/mL after 48 weeks (HIV-1 [7]; ART-naïve): 88%
subjects with HIV-1 RNA <400 copies/mL after 48 weeks (HIV-1 [7]; PI-experienced/NRTI-experienced): 58%
subjects with HIV-1 RNA <400 copies/mL after 48 weeks (HIV-1 [7]; PI-naïve/NRTI-experienced): 84%
